The text below walks through data of ChEMBL document CHEMBL1136453, “New classes of antibacterial oxazolidinones with C-5, methylene O-linked heterocyclic side chains” (2003).

The test system of assay [1] is Staphylococcus aureus. Nature of the assay: In vitro minimum inhibitory concentration against Staphylococcus aureus MRQR. Type of assay: functional.
In a further assay the test system is Streptococcus pyogenes. Nature of the assay: In vitro minimum inhibitory concentration against Streptococcus pyogenes penicillin sensitive. Type of assay: functional. In short, it runs like this:
(§1)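 Agar dilution per NCCLS protocol with doubling dilutions from 128 to 0.008 mg/L, incubated at 37 °C. Strains came from an in-house culture collection. MIC reported in mg/L.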

Assay [2] has as its system Staphylococcus aureus. Nature of the assay: In vitro minimum inhibitory concentration against coagulase negative Staphylococcus aureus methicillin resistant (CNSMR). Type of assay: functional.
A further assay relates to Enterococcus faecalis. Nature of the assay: In vitro minimum inhibitory concentration against Enterococcus faecalis. Format: functional. An outline of the steps: as §1
Assay [3] can be described thus: In vivo antibacterial activity against Staphylococcus aureus after intravenous administration (5 mg/kg) in mice using (MTT) mouse thigh test.
In assay [4] the test system is Staphylococcus aureus. Nature of the assay: In vitro minimum inhibitory concentration against Staphylococcus aureus Oxford. Format: functional. The following applies: Staphylococcus aureus; read-out: MIC.
Assay [5] has as its system Staphylococcus aureus. In words: In vivo antibacterial activity against Staphylococcus aureus after intravenous administration (10 mg/kg) in mice using (MTT) mouse thigh test.
Assay [6] deals with Mus musculus. Nature of the assay: In vivo antibacterial activity against Staphylococcus aureus after intravenous administration (5 mg/kg) in mice using (MTT) mouse thigh test.
Assay [7] deals with Mus musculus. In words: In vivo antibacterial activity against Staphylococcus aureus after intravenous administration (10 mg/kg) in mice using (MTT) mouse thigh test.

Values after ≈ are worked out from the molar mass of the structure shown.

In general, MIC refers to the least concentration at which growth counts as inhibited. Regarding `O=C1O[C@@H](COc2ccsn2)CN1c1ccc(C2=CCOCC2)c(F)c1`, the MIC with Staphylococcus aureus [1] came out at 0.25 µg/mL (≈ 0.664 µM); in the assay on Streptococcus pyogenes, 0.5 µg/mL (≈ 1.33 µM); in the assay on Staphylococcus aureus [2], 0.25 µg/mL (≈ 0.664 µM); with Enterococcus faecalis, 0.5 µg/mL (≈ 1.33 µM); in the assay on Staphylococcus aureus [4], 0.25 µg/mL (≈ 0.664 µM). The Activity in assay [3] worked out at 0.01; in the assay on Staphylococcus aureus [5] it was 0.21.
As for `CC(=O)NC[C@H]1CN(c2ccc(C3=CCOCC3)c(F)c2)C(=O)O1`, the MIC with Staphylococcus aureus [1] amounted to 0.25 µg/mL (≈ 0.748 µM); in the assay on Streptococcus pyogenes it was 0.13 µg/mL (≈ 0.389 µM); against Staphylococcus aureus [2], 0.13 µg/mL (≈ 0.389 µM); in the assay with Enterococcus faecalis, 0.13 µg/mL (≈ 0.389 µM); in the assay with Staphylococcus aureus [4] it was 0.13 µg/mL (≈ 0.389 µM). For the same compound, the Activity in assay [3] was determined as 0.6; in the assay with Staphylococcus aureus [5] it was 1.34.
Consider `O=C1O[C@@H](COc2ccccn2)CN1c1ccc(C2=CCOCC2)c(F)c1`, for which the MIC in the assay on Staphylococcus aureus [1] came to 1 µg/mL (≈ 2.7 µM); in the assay on Streptococcus pyogenes, 2 µg/mL (≈ 5.4 µM); against Staphylococcus aureus [2], 1 µg/mL (≈ 2.7 µM); against Enterococcus faecalis it was 2 µg/mL (≈ 5.4 µM); in the assay with Staphylococcus aureus [4], 0.5 µg/mL (≈ 1.35 µM). Besides, the Activity in assay [3] is 0; with Staphylococcus aureus [5], 0.15.
With `O=C([C@@H](O)CO)N1CC=C(c2ccc(N3C[C@H](COc4ccon4)OC3=O)cc2F)CC1`, the MIC in the assay on Staphylococcus aureus [1] stood at 0.5 µg/mL (≈ 1.12 µM); with Streptococcus pyogenes, 0.5 µg/mL (≈ 1.12 µM); against Staphylococcus aureus [2], 0.5 µg/mL (≈ 1.12 µM); in the assay with Enterococcus faecalis, 1 µg/mL (≈ 2.24 µM); with Staphylococcus aureus [4], 0.25 µg/mL (≈ 0.559 µM). Further, the Activity in assay [3] came out at 0.63; in the assay on Staphylococcus aureus [5], 1.04.
Take `O=C1O[C@@H](COc2ccon2)CN1c1ccc(C2=CCN(C(=S)CO)CC2)c(F)c1`: the MIC was found to be 0.5 µg/mL (≈ 1.15 µM) in the assay on Staphylococcus aureus [1]; 0.25 µg/mL (≈ 0.577 µM) against Streptococcus pyogenes; 0.25 µg/mL (≈ 0.577 µM) against Staphylococcus aureus [2]; 0.5 µg/mL (≈ 1.15 µM) against Enterococcus faecalis; 0.25 µg/mL (≈ 0.577 µM) in the assay with Staphylococcus aureus [4]. Also, the Activity in assay [3] is reported as -0.01; with Staphylococcus aureus [5], 0.07.
`O=CN1CC=C(c2c(F)cc(N3C[C@H](COc4ccon4)OC3=O)cc2F)CC1`: the MIC with Staphylococcus aureus [1] was 0.5 µg/mL (≈ 1.23 µM); in the assay on Streptococcus pyogenes it was 0.5 µg/mL (≈ 1.23 µM); against Staphylococcus aureus [2], 0.5 µg/mL (≈ 1.23 µM); in the assay with Enterococcus faecalis it was 1 µg/mL (≈ 2.47 µM); with Staphylococcus aureus [4], 0.25 µg/mL (≈ 0.617 µM). The Activity is given as -0.01 in assay [3] and 0.43 with Staphylococcus aureus [5].
As to `O=C(CO)N1CC=C(c2ccc(N3C[C@H](COc4ccon4)OC3=O)cc2F)CC1`, the MIC is 0.5 µg/mL (≈ 1.2 µM) with Staphylococcus aureus [1]; 0.5 µg/mL (≈ 1.2 µM) with Streptococcus pyogenes; 0.5 µg/mL (≈ 1.2 µM) in the assay on Staphylococcus aureus [2]; 1 µg/mL (≈ 2.4 µM) against Enterococcus faecalis; 0.25 µg/mL (≈ 0.599 µM) in the assay with Staphylococcus aureus [4]. The Activity in assay [3] was determined as 0.71; in the assay with Staphylococcus aureus [5], 1.2.
Take `Cc1no[n+]([O-])c1OC[C@H]1CN(c2ccc(C3=CCOCC3)c(F)c2)C(=O)O1`: the MIC in the assay with Staphylococcus aureus [1] came to 2 µg/mL (≈ 5.11 µM); with Streptococcus pyogenes, 4 µg/mL (≈ 10.2 µM); in the assay with Staphylococcus aureus [2], 2 µg/mL (≈ 5.11 µM); against Enterococcus faecalis it was 2 µg/mL (≈ 5.11 µM); in the assay with Staphylococcus aureus [4] it was 1 µg/mL (≈ 2.56 µM). Also, the Activity came to 0.03 in assay [3] and 0.2 in the assay with Staphylococcus aureus [5].
`O=C(OC[C@@H](O)CO)N1CC=C(c2ccc(N3C[C@H](COc4ccon4)OC3=O)cc2F)CC1`: the minimal inhibitory concentration (MIC) with Staphylococcus aureus [1] is 0.5 µg/mL (≈ 1.05 µM); against Streptococcus pyogenes, 0.5 µg/mL (≈ 1.05 µM); against Staphylococcus aureus [2], 0.5 µg/mL (≈ 1.05 µM); in the assay with Enterococcus faecalis, 1 µg/mL (≈ 2.09 µM); with Staphylococcus aureus [4] it was 0.25 µg/mL (≈ 0.524 µM). For the same compound, the Activity in [3] is listed as 0.27; in the assay with Staphylococcus aureus [5] it was 0.48.
Turning to `C[C@H](O)C(=O)N1CC=C(c2c(F)cc(N3C[C@H](COc4ccon4)OC3=O)cc2F)CC1`, the MIC against Staphylococcus aureus [1] turned out to be 0.5 µg/mL (≈ 1.11 µM); in the assay on Streptococcus pyogenes, 1 µg/mL (≈ 2.23 µM); in the assay on Staphylococcus aureus [2] it was 0.5 µg/mL (≈ 1.11 µM); against Enterococcus faecalis, 1 µg/mL (≈ 2.23 µM); in the assay on Staphylococcus aureus [4] it was 0.5 µg/mL (≈ 1.11 µM). The Activity in assay [3] came out at 0.64; with Staphylococcus aureus [5], 1.16.
As for `CS(=O)(=O)C[C@@H](O)C(=O)N1CC=C(c2c(F)cc(N3C[C@H](COc4ccon4)OC3=O)cc2F)CC1`, the MIC came out at 0.25 µg/mL (≈ 0.474 µM) in the assay with Staphylococcus aureus [1]; 0.5 µg/mL (≈ 0.948 µM) with Streptococcus pyogenes; 0.25 µg/mL (≈ 0.474 µM) against Staphylococcus aureus [2]; 0.5 µg/mL (≈ 0.948 µM) in the assay on Enterococcus faecalis; 0.25 µg/mL (≈ 0.474 µM) in the assay with Staphylococcus aureus [4]. Besides, the Activity in assay [3] amounted to 1.02; with Staphylococcus aureus [5], 1.42.
For `C[C@H](O)C(=O)N1CC=C(c2ccc(N3C[C@H](COc4cnsn4)OC3=O)cc2F)CC1`, the MIC against Staphylococcus aureus [1] stood at 0.5 µg/mL (≈ 1.11 µM); in the assay on Streptococcus pyogenes, 1 µg/mL (≈ 2.23 µM); in the assay with Staphylococcus aureus [2] it was 0.5 µg/mL (≈ 1.11 µM); with Enterococcus faecalis, 1 µg/mL (≈ 2.23 µM); in the assay with Staphylococcus aureus [4], 0.25 µg/mL (≈ 0.557 µM). The Activity in [3] is listed as 0.43; in the assay on Staphylococcus aureus [5] it was 1.14.
For the compound `O=C1O[C@@H](COc2ccon2)CN1c1ccc(C2=CCOCC2)c(F)c1`, the MIC with Staphylococcus aureus [1] came out at 0.5 µg/mL (≈ 1.39 µM); against Streptococcus pyogenes, 0.5 µg/mL (≈ 1.39 µM); in the assay on Staphylococcus aureus [2], 0.5 µg/mL (≈ 1.39 µM); in the assay on Enterococcus faecalis, 1 µg/mL (≈ 2.78 µM); with Staphylococcus aureus [4], 0.5 µg/mL (≈ 1.39 µM). Besides, the Activity is given as -0.07 in assay [3] and 0.06 in the assay with Staphylococcus aureus [5].
For the compound `O=C([C@@H](O)CO)N1CC=C(c2c(F)cc(N3C[C@H](CO)OC3=O)cc2F)CC1`, the minimum inhibitory concentration (MIC) against Staphylococcus aureus [1] came out at 0.5 µg/mL (≈ 1.26 µM); against Streptococcus pyogenes, 0.5 µg/mL (≈ 1.26 µM); with Staphylococcus aureus [2], 0.25 µg/mL (≈ 0.628 µM); with Enterococcus faecalis it was 1 µg/mL (≈ 2.51 µM); in the assay on Staphylococcus aureus [4] it was 0.25 µg/mL (≈ 0.628 µM). The Activity was 0.59 in assay [3] and 1.01 in the assay with Staphylococcus aureus [5].
Turning to `CC(O)C(=O)N1CC=C(c2c(F)cc(N3C[C@H](COc4ccon4)OC3=O)cc2F)CC1` (single isomer, unassigned), the MIC in the assay with Staphylococcus aureus [1] worked out at 0.5 µg/mL (≈ 1.11 µM); against Streptococcus pyogenes it was 1 µg/mL (≈ 2.23 µM); in the assay on Staphylococcus aureus [2], 0.5 µg/mL (≈ 1.11 µM); against Enterococcus faecalis, 1 µg/mL (≈ 2.23 µM); in the assay on Staphylococcus aureus [4] it was 0.5 µg/mL (≈ 1.11 µM). In addition, the figures for the Activity (in [3]; in the assay on Staphylococcus aureus [5]) were 0.49 and 1.02, respectively.
`CC(=O)NC[C@H]1CN(c2ccc(N3CCOCC3)c(F)c2)C(=O)O1` [LINEZOLID]: the MIC amounted to 1 µg/mL (≈ 2.96 µM) with Staphylococcus aureus [1], 1 µg/mL (≈ 2.96 µM) against Streptococcus pyogenes, 0.5 µg/mL (≈ 1.48 µM) against Staphylococcus aureus [2] and 0.5 µg/mL (≈ 1.48 µM) with Staphylococcus aureus [4]. The Activity with Mus musculus [6] is given as 0.05; in the assay with Mus musculus [7] it was 1.4.
Consider `O=C([C@@H](O)CO)N1CC=C(c2c(F)cc(N3C[C@H](COc4ccon4)OC3=O)cc2F)CC1` [POSIZOLID], for which the MIC was determined as 0.5 µg/mL (≈ 1.07 µM) against Staphylococcus aureus [1]; 0.25 µg/mL (≈ 0.537 µM) with Streptococcus pyogenes; 0.5 µg/mL (≈ 1.07 µM) in the assay with Staphylococcus aureus [2]; 0.5 µg/mL (≈ 1.07 µM) with Enterococcus faecalis; 0.25 µg/mL (≈ 0.537 µM) with Staphylococcus aureus [4]. For the same compound, the Activity came out at 0.7 in assay [3] and 0.98 with Staphylococcus aureus [5].
